Assay results as given in ChEMBL document CHEMBL3525971 (Drug Metab Dispos, 2011).

Experiments:
[1] = Tmax in castrated pig plasma withdrawn from portal vein at 0.8 mg/kg administered as intrajejunal dose 20 mins after ketoconazole administration by UPLC-tandem mass spectrometry; type: ADME, organism-based, Sus scrofa; design: dose 0.8 mg/kg; conditions: male
Summary of the method: (§1)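 Portal, hepatic and femoral vein plasma sampled over 6 h and assayed by UPLC-MS/MS. Tmax read directly from the profiles. Terminal t1/2 calculated as ln2/λz by non- or compartmental analysis; values below LLOQ after Cmax excluded.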

[2] = AUC (0 to 6 hrs) in castrated pig bile at 0.8 mg/kg administered as intrajejunal dose 20 mins after ketoconazole administration by UPLC-tandem mass spectrometry; type: ADME, organism-based, Sus scrofa; design: time < 6 hr, route […], dose 0.8 mg/kg; conditions: male
[3] = Cmax in castrated pig bile at 0.2 mg/kg, iv by UPLC-tandem mass spectrometry; type: ADME, organism-based, Sus scrofa; design: dose 0.2 mg/kg, route intravenous; conditions: male
[4] = Ratio of AUC in bile to plasma withdrawn from hepatic vein in castrated pig at 0.8 mg/kg administered as intrajejunal dose 20 mins after ketoconazole administration by UPLC-tandem mass spectrometry; type: ADME, organism-based, Sus scrofa; design: dose 0.8 mg/kg; conditions: male, read-out: Ratio AUC
Summary of the method: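 Bile collected 0-6 h and weighed; portal and hepatic vein plasma sampled. UPLC-MS/MS quantification against finasteride-d9 in SRM mode. Bile/plasma AUC ratio calculated per vein.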

[5] = Drug excretion in castrated pig urine assessed as unchanged drug level at 0.8 mg/kg administered as intrajejunal dose measured during 6 hrs sampling by UPLC-tandem mass spectrometry; type: ADME, organism-based, Sus scrofa; design: dose 0.8 mg/kg; conditions: in vivo, other
[6] = Drug excretion in castrated pig urine assessed as fraction of the dose excreted at 0.8 mg/kg administered as intrajejunal dose measured during 6 hrs sampling by UPLC-tandem mass spectrometry; type: ADME, organism-based, Sus scrofa; design: dose 0.8 mg/kg; conditions: male, read-out: Drug excretion
[7] = Drug excretion in castrated pig urine assessed as fraction of the dose excreted at 0.8 mg/kg administered as intrajejunal dose 20 mins after ketoconazole administration measured during 6 hrs sampling by UPLC-tandem mass spectrometry; type: ADME, organism-based, Sus scrofa; design: dose 0.8 mg/kg; conditions: male, read-out: Drug excretion
[8] = Renal clearance in castrated pig at 0.8 mg/kg, administered as intrajejunal dose by UPLC-tandem mass spectrometry; type: ADME, organism-based, Sus scrofa, Kidney; design: dose 0.8 mg/kg; conditions: male, in vivo
Summary of the method: (§2)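 Urine collected 0-360 min into a closed bag, weighed and frozen at -20°C. […] Doses: iv 0.2 mg/kg bolus via central vein catheter (n=3), or ij 0.8 mg/kg alone or 20 min after ij ketoconazole 10 mg/kg (n=5). Renal clearance derived from the amount excreted in urine over 0-6 h.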

[9] = Renal clearance in castrated pig at 0.2 mg/kg, iv by UPLC-tandem mass spectrometry; type: ADME, organism-based, Sus scrofa, Kidney; design: dose 0.2 mg/kg, route intravenous; conditions: male, in vivo; summary of the method: as §2
[10] = Total plasma clearance in human; type: ADME, organism-based
[11] = Terminal half life in castrated pig plasma withdrawn from portal vein at 0.8 mg/kg administered as intrajejunal dose 20 mins after ketoconazole administration by UPLC-tandem mass spectrometry; type: ADME, organism-based, Sus scrofa; design: dose 0.8 mg/kg; conditions: male, read-out: beta t1/2 (converted); summary of the method: as §1

- Tmax [1]: 18 min
- AUC(0-t) at 6 h [2]: 4.2 µM·h
- Cmax [3]: 500 nM
- Kp at 20 min [4]: 6
- dose excreted at 6 h [6]: 0.02%
- dose excreted [7]: 0.08%
- CL renal [8]: 7.2 mL/day/kg
- CL renal [9]: 14.4 mL/day/kg
- clearance [10]: 2.33 mL/min/kg
- half-life [11]: 234 min
Compound: CC(C)(C)NC(=O)[C@H]1CC[C@H]2[C@@H]3CC[C@H]4NC(=O)C=C[C@]4(C)[C@H]3CC[C@]12C [FINASTERIDE]
- Ae [5]: 0.01 µmol
